Source: ChEMBL document CHEMBL1125540, “Antiviral and antitumor structure-activity relationship studies on tetracyclic eudistomines” (1992)
Converted amounts (≈) assume the structure as drawn.

What was measured:
Assay type in all cases: functional
[1] = test system: HeLa; assay: Evaluation for antiviral activity against Coxsackie virus B4 in HeLa cell cultures (Concentration required to reduce virus-induced cytopathogenicity by 50%); details: Homo sapiens
How it was run: (§1)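 HeLa cultures were infected with respiratory syncytial, vesicular stomatitis, Coxsackie B4 or polio-1 virus. The antiviral end-point is 50% reduction of virus-induced cytopathogenicity. Cytotoxicity is the minimum concentration producing microscopically detectable alteration of normal cell morphology.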

[2] = test system: HeLa; assay: Evaluation in HeLa cell cultures for cytotoxicity that is to cause microscopically detectable alteration of normal cell morphology; details: Homo sapiens; how it was run: as §1
[3] = Evaluation for antiviral activity against herpes simplex virus-2(G) in primary rabbit kidney cell cultures(PRK) (Concentration required to reduce virus-induced cytopathogenicity by 50%); details: Oryctolagus cuniculus
[4] = test system: HeLa; assay: Evaluation for antiviral activity against vesicular stomatitis virus in HeLa cell cultures (Concentration required to reduce virus-induced cytopathogenicity by 50%); details: Homo sapiens; how it was run: as §1
[5] = test system: Vero; assay: Evaluation for antiviral activity against Coxsackie virus B4 in Vero cell cultures (Concentration required to reduce virus-induced cytopathogenicity by 50%); details: Chlorocebus sabaeus
How it was run: (§2)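 Vero cultures were infected with parainfluenza-3, reovirus-1, Sindbis, Coxsackie B4 or Semliki forest virus. Values are concentrations giving 50% reduction of virus-induced cytopathogenicity, or a microscopically detectable alteration of normal cell morphology for cytotoxicity. Each is the average of two separate experiments.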

[6] = test system: HeLa; assay: Evaluation for antiviral activity against polio virus-1 in HeLa cell cultures (Concentration required to reduce virus-induced cytopathogenicity by 50%); details: Homo sapiens; how it was run: as §1
[7] = test system: Vero; assay: Evaluation in Vero cell cultures for cytotoxicity that is to cause microscopically detectable alteration of normal cell morphology; details: Chlorocebus sabaeus; how it was run: as §2
[8] = Evaluation for antiviral activity against vaccinia virus in primary rabbit kidney cell cultures(PRK) (Concentration required to reduce virus-induced cytopathogenicity by 50%); details: Oryctolagus cuniculus
[9] = Evaluated for antiviral activity against herpes simplex virus-1(KOS) in primary rabbit kidney cell cultures(PRK) (Concentration required to reduce virus-induced cytopathogenicity by 50%); details: Oryctolagus cuniculus
[10] = test system: Vero; assay: Evaluation for antiviral activity against Sindbis virus in Vero cell cultures (Concentration required to reduce virus-induced cytopathogenicity by 50%); details: Chlorocebus sabaeus; how it was run: as §2
[11] = Evaluation in PRK cell cultures for cytotoxicity that is to cause microscopically detectable alteration of normal cell morphology; details: Oryctolagus cuniculus
[12] = test system: Vero; assay: Evaluation for antiviral activity against forest virus in Vero cell cultures (Concentration required to reduce virus-induced cytopathogenicity by 50%); details: Chlorocebus sabaeus; how it was run: as §2
[13] = test system: Vero; assay: Evaluation for antiviral activity against parainfluenza-3 virus in Vero cell cultures (Concentration required to reduce virus-induced cytopathogenicity by 50%); details: Chlorocebus sabaeus; how it was run: as §2
[14] = Evaluation for antiviral activity against vesicular stomatitis virus in primary rabbit kidney cell cultures(PRK) (Concentration required to reduce virus-induced cytopathogenicity by 50%); details: Oryctolagus cuniculus
[15] = test system: Vero; assay: Evaluation for antiviral activity against reo virus-1 in Vero cell cultures (Concentration required to reduce virus-induced cytopathogenicity by 50%); details: Chlorocebus sabaeus; how it was run: as §2
[16] = test system: MDCK; assay: Compound was evaluated in MDCK cell cultures for cytotoxicity that is to cause microscopically detectable alteration of normal cell morphology; details: Canis lupus familiaris
How it was run: (§3)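 Influenza A and B virus replication in MDCK cultures. Antiviral value is the concentration giving 50% reduction of virus-induced cytopathogenicity. Cytotoxicity is the concentration causing a microscopically detectable change in normal cell morphology.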

[17] = test system: Influenza A virus; assay: Concentration required to reduce influenza virus A (ishikawa) induced cytopathogenicity by 50%; how it was run: as §3
[18] = test system: Influenza B virus; assay: Concentration required to reduce influenza virus B (singapore) induced cytopathogenicity by 50%; how it was run: as §3
[19] = test system: HeLa; assay: Compound was evaluated for antiviral activity against respiratory syncitial virus (long) in HeLa cell cultures (Concentration required to reduce virus-induced cytopathogenicity by 50%); details: Homo sapiens; how it was run: as §1
[20] = Evaluation for antiviral activity against herpes simplex virus-1 (McIntyre) in primary rabbit kidney cell cultures(PRK) (Concentration required to reduce virus-induced cytopathogenicity by 50%); details: Oryctolagus cuniculus
[21] = test system: L1210; assay: Inhibitory effect on the proliferation of murine leukemia cells (L1210); details: Mus musculus, read-out: ID50 (the source's name)
How it was run: (§4)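 Proliferation assay in murine leukemia L1210, human T-lymphoblast Molt-4F and human T-lymphocyte MT-4 cells. ID50 is the dose inhibiting tumor cell proliferation by 50%, expressed in μg/mL.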

[22] = test system: MT4; assay: Inhibitory effect on the proliferation of human T-lymphocyte (MT-4); details: read-out: ID50 (the source's name); how it was run: as §4
[23] = Evaluation for antiviral activity against herpes simplex virus-1(TK-) (B2006) in primary rabbit kidney cell cultures(PRK) (Concentration required to reduce virus-induced cytopathogenicity by 50%); details: Oryctolagus cuniculus
[24] = test system: MOLT-4F; assay: Inhibitory effect on the proliferation of human T-lymphoblast cells (Molt-4F); details: read-out: ID50 (the source's name); how it was run: as §4
[25] = Evaluation for antiviral activity against herpes simplex virus-2(196) in primary rabbit kidney cell cultures(PRK) (Concentration required to reduce virus-induced cytopathogenicity by 50%); details: Oryctolagus cuniculus
[26] = Evaluation for antiviral activity against herpes simplex virus-2(Lyons) in primary rabbit kidney cell cultures(PRK) (Concentration required to reduce virus-induced cytopathogenicity by 50%); details: Oryctolagus cuniculus
[27] = Evaluation for antiviral activity against herpes simplex virus-1(F) in primary rabbit kidney cell cultures(PRK) (Concentration required to reduce virus-induced cytopathogenicity by 50%); details: Oryctolagus cuniculus

| Compound | MIC [1] [µg/mL] | MCC [2] [µg/mL] | MIC [3] [µg/mL] | MIC [4] [µg/mL] | MIC [5] [µg/mL] | MIC [6] [µg/mL] | MCC [7] [µg/mL] | MIC [8] [µg/mL] | MIC [9] [µg/mL] | MIC [10] [µg/mL] | MCC [11] [µg/mL] | MIC [12] [µg/mL] | MIC [13] [µg/mL] | MIC [14] [µg/mL] | MIC [15] [µg/mL] | MCC [16] [µg/mL] | MIC [20] [µg/mL] | MIC [23] [µg/mL] | MIC [25] [µg/mL] | MIC [26] [µg/mL] | further results |
| --- | --- | --- | --- | --- | --- | --- | --- | --- | --- | --- | --- | --- | --- | --- | --- | --- | --- | --- | --- | --- | --- |
| C[C@@H]1CSCON2CCc3c([nH]c4ccccc34)[C@H]12 | > 40 | 40 | > 100 | > 40 | 20 (≈ 72.9 µM) | > 40 | > 100 | > 100 | > 100 | 20 (≈ 72.9 µM) | > 100 | > 40 | > 40 | > 100 | > 40 | – | – | – | – | – | – |
| O[C@@H]1CSCON2CCc3c([nH]c4ccccc34)[C@@H]12 | > 40 | 100 | > 100 | > 100 | > 40 | > 100 | > 100 | > 100 | > 100 | 20 (≈ 72.4 µM) | > 100 | > 40 | > 40 | > 100 | > 40 | 3 | – | – | – | – | MIC [17]: > 1.6 µg/mL; MIC [18]: > 1.6 µg/mL |
| c1ccc2c3c([nH]c2c1)C1CCSCON1CC3 (stereo unspecified) | > 10 | > 40 | > 100 | > 10 | > 10 | > 10 | > 40 | > 100 | – | > 10 | > 200 | > 10 | > 10 | > 100 | > 10 | 80 | > 100 | > 100 | > 100 | > 100 | MIC [19]: > 8 µg/mL; MIC [17]: > 40 µg/mL; MIC [18]: > 40 µg/mL; IC50 [21]: 24.9 µg/mL (≈ 95.6 µM); IC50 [22]: 96 µg/mL (≈ 369 µM); IC50 [24]: 18.3 µg/mL (≈ 70.3 µM) |
| Nc1nccc2c1ncn2[C@@H]1C[C@H](CO)[C@@H](O)[C@H]1O [3-DEAZAARISTEROMYCIN A] | > 400 | > 400 | > 200 | 2 (≈ 7.57 µM) | 20 (≈ 75.7 µM) | > 400 | > 400 | 0.7 (≈ 2.65 µM) | > 200 | 20 (≈ 75.7 µM) | > 400 | > 400 | 2 (≈ 7.57 µM) | 2 (≈ 7.57 µM) | 2 (≈ 7.57 µM) | – | > 200 | 150 (≈ 568 µM) | > 200 | > 200 | MIC [27]: > 200 µg/mL |
| O=c1[nH]c(=O)n([C@H]2C[C@H](O)[C@@H](CO)O2)cc1/C=C/Br [BRIVUDINE] | > 400 | > 400 | 7 (≈ 21 µM) | > 400 | > 400 | > 400 | > 400 | 7 (≈ 21 µM) | – | > 400 | > 400 | > 400 | > 400 | > 200 | > 400 | – | 0.02 (≈ 0.06 µM) | 150 (≈ 450 µM) | 70 (≈ 210 µM) | 70 (≈ 210 µM) | MIC [27]: 0.02 µg/mL (≈ 0.06 µM) |
| NC(=O)c1ncn([C@@H]2O[C@H](CO)[C@@H](O)[C@H]2O)n1 [RIBAVIRIN] | 70 (≈ 287 µM) | > 400 | > 200 | 20 (≈ 81.9 µM) | 70 (≈ 287 µM) | 70 (≈ 287 µM) | > 400 | 20 (≈ 81.9 µM) | > 200 | 40 (≈ 164 µM) | > 400 | 40 (≈ 164 µM) | 20 (≈ 81.9 µM) | > 400 | 70 (≈ 287 µM) | > 200 | > 200 | > 200 | > 200 | > 200 | MIC [19]: 3 µg/mL (≈ 12.3 µM); MIC [17]: 15 µg/mL (≈ 61.4 µM); MIC [18]: 15 µg/mL (≈ 61.4 µM); MIC [27]: > 200 µg/mL |
